Legend:
[1] = target: Cannabinoid receptor 1 (Rattus norvegicus, UniProt P20272); experiment: Displacement of [3H]CP-55940 from CB1 receptor in Sprague-Dawley rat brain membrane; format: cell membranes
[2] = target: T1, Cannabinoid receptor 2 (Homo sapiens, UniProt P34972); experiment: Displacement of [3H]CP-55940 from human cloned CB2 receptor
[3] = Selectivity for human cloned CB2 receptor over Sprague Dawley rat brain membrane CB1 receptor
[4] = target: T1, Cannabinoid receptor 2; settings: CHO, 3 uM
[5] = target: T1, Cannabinoid receptor 2; experiment: Agonist activity at human CB2 receptor expressed in CHO cells by [35S]GTP-gamma-S binding assay; format: functional, cell-based
Procedure, shortened: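 [35S]GTPγS binding on membranes of CHO cells stably expressing human CB2. 10 µg membrane protein was incubated 1.5 h at 30 °C in 50 mM Tris-HCl pH 7.4, 3 mM MgCl2, 0.2 mM EGTA, 100 mM NaCl, with 10 µM GDP, 0.1 nM [35S]GTPγS, 0.1% BSA and agonist over a concentration range. Nonspecific binding was set with 20 µM GTPγS. Filtration was followed by scintillation counting. EC50 came from nonlinear regression, 3-6 experiments in triplicate.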

[6] = target: T1, Cannabinoid receptor 2; experiment: Agonist activity at human CB2 receptor expressed in CHO cells by [35S]GTP-gamma-S binding assay relative to CP-55940; format: functional, cell-based
Procedure, shortened: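 Same hCB2-CHO membrane [35S]GTPγS assay (10 µM GDP, 0.1 nM radioligand, 1.5 h, 30 °C). Net stimulation at each concentration was expressed as percent of that given by 3 µM CP-55,940, run as an internal standard in each experiment. Emax came from nonlinear regression of the concentration-effect curves, mean ± SEM of 3-6 experiments in triplicate.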

T1 sequence (P34972 whole entry): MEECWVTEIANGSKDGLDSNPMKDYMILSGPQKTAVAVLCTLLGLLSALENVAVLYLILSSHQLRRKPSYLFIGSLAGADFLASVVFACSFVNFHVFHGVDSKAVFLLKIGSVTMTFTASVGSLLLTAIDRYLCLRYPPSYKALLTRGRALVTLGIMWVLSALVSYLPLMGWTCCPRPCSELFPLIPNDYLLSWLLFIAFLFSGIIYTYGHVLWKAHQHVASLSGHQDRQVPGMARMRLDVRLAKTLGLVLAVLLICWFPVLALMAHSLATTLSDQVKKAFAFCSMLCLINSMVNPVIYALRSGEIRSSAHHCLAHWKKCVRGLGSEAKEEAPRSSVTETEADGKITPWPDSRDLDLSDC
Sequence of Cannabinoid receptor 1 (P20272 whole entry): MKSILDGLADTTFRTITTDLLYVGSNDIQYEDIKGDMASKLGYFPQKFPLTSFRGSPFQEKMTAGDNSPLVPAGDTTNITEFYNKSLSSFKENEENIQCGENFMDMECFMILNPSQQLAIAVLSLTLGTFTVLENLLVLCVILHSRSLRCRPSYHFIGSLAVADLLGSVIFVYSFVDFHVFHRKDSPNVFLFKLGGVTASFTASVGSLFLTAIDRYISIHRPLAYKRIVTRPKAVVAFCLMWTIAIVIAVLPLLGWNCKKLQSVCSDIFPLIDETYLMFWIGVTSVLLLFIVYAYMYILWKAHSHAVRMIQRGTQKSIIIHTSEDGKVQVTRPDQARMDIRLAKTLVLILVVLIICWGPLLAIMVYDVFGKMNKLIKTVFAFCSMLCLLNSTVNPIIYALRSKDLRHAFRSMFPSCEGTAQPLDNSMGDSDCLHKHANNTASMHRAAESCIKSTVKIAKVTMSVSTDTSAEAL

For `CC(C)(C)c1ccc([C@@H]2C[C@H](O)CC[C@H]2CCCO)cc1` (relative stereo), the Ki [1] was > 10000 nM and the Ki [2] was > 10000 nM.

With `CCCCCCC(C)(C)c1ccc([C@H]2CCC[C@@H](O)C2)c(O)c1` the Ki [1] was 2.2 nM.

For `CCCCCCCC(C)(C)c1ccc([C@@H]2CCC[C@@H](O)C2)cc1`, the Ki [1] was 193 nM, the Ki [2] was 154 nM and the Ratio Ki [3] was 1.3.

For `CCCCCCC(C)(C)c1ccc([C@H]2CCC[C@@H](O)C2)cc1` (relative stereo), the Ki [1] was 2950 nM, the Ki [2] was 231 nM and the Ratio Ki [3] was 13.

Work on `CCCCCCCCC(C)(C)c1ccc([C@H]2CCC[C@@H](O)C2)cc1` (relative stereo) yielded a Ki [1] of 1710 nM, a Ki [2] of 1120 nM and a Ratio Ki [3] of 1.5.

With `CCCCCCC(C)(C)c1ccc([C@@H]2CCC[C@@H](O)C2)cc1` (relative stereo) the Ki [1] was 645 nM, the Ki [2] was 178 nM and the Ratio Ki [3] was 3.6.

In the case of `CCCCC(C)(C)c1ccc([C@@H]2C[C@H](O)CC[C@H]2CCCO)cc1` (relative stereo), the Ki [1] is reported as 579 nM, the Ki [2] is reported as 700 nM and the Ratio Ki [3] is reported as 0.8.

For `CCCCCCC(C)(C)c1ccc([C@@H]2C[C@H](O)CC[C@H]2CCCO)c(O)c1`, the Emax [4] was 85%.

In the case of `CCCCCCC(C)(C)c1ccc([C@@H]2C[C@H](O)CC[C@H]2CCCO)cc1` (relative stereo), the Ki [1] is reported as 547 nM, the Ki [2] is reported as 238 nM and the Ratio Ki [3] is reported as 2.3.

Work on `CCCCCCCCC(C)(C)c1ccc([C@@H]2C[C@H](O)CC[C@H]2CCCO)cc1` (relative stereo) yielded a Ki [1] of 566 nM, a Ki [2] of 421 nM and a Ratio Ki [3] of 1.3.

`CCCCCCCC(C)(C)c1ccc([C@@H]2C[C@H](O)CC[C@H]2CCCO)cc1` (relative stereo) gave a Ki [1] of 266 nM, a Ki [2] of 173 nM and a Ratio Ki [3] of 1.5.

With `CCCCCC(C)(C)c1ccc([C@@H]2CCC[C@@H](O)C2)cc1` (relative stereo) the Ki [1] was 1030 nM, the Ki [2] was 215 nM and the Ratio Ki [3] was 4.8. For the same compound, the EC50 [5] was 39.6 nM and the Emax [6] was 66%.

For `CCC(C)(C)c1ccc([C@@H]2CCC[C@@H](O)C2)cc1` (relative stereo), the Ki [1] was > 10000 nM, the Ki [2] was 3760 nM and the Ratio Ki [3] was > 2.7.

With `CCC(C)(C)c1ccc([C@@H]2C[C@H](O)CC[C@H]2CCCO)cc1` (relative stereo) the Ki [1] was > 10000 nM, the Ki [2] was 1360 nM and the Ratio Ki [3] was > 7.3.

With `CCCCCCCC(C)(C)c1ccc([C@H]2CCC[C@@H](O)C2)cc1` (relative stereo) the Ki [1] was 786 nM, the Ki [2] was 672 nM and the Ratio Ki [3] was 1.2.

With `CCCC(C)(C)c1ccc([C@H]2CCC[C@@H](O)C2)cc1` (relative stereo) the Ki [1] was > 10000 nM, the Ki [2] was 2060 nM and the Ratio Ki [3] was > 4.9.

For `CC(C)(C)c1ccc([C@H]2CCC[C@@H](O)C2)cc1` (relative stereo), the Ki [1] was > 10000 nM and the Ki [2] was > 10000 nM.

With `CCC(C)(C)c1ccc([C@H]2CCC[C@@H](O)C2)cc1` (relative stereo) the Ki [1] was > 10000 nM, the Ki [2] was 3970 nM and the Ratio Ki [3] was > 2.5.

With `CC(C)(C)c1ccc([C@@H]2CCC[C@@H](O)C2)cc1` (relative stereo) the Ki [1] was > 10000 nM and the Ki [2] was > 10000 nM.

For `CCCCCCCCC(C)(C)c1ccc([C@@H]2CCC[C@@H](O)C2)cc1` (relative stereo), the Ki [1] was 749 nM, the Ki [2] was 1080 nM and the Ratio Ki [3] was 0.7.

For `CCCCCC(C)(C)c1ccc([C@@H]2C[C@H](O)CC[C@H]2CCCO)cc1` (relative stereo), the Ki [1] was 308 nM, the Ki [2] was 221 nM and the Ratio Ki [3] was 1.4.

For `CCCC(C)(C)c1ccc([C@@H]2C[C@H](O)CC[C@H]2CCCO)cc1` (relative stereo), the Ki [1] was 3800 nM, the Ki [2] was 1780 nM and the Ratio Ki [3] was 2.1.

For `CCCC(C)(C)c1ccc([C@@H]2CCC[C@@H](O)C2)cc1` (relative stereo), the Ki [1] was 8630 nM, the Ki [2] was 1510 nM and the Ratio Ki [3] was 5.7.

In the case of `CCCCC(C)(C)c1ccc([C@H]2CCC[C@@H](O)C2)cc1` (relative stereo), the Ki [1] is reported as > 10000 nM, the Ki [2] is reported as 639 nM and the Ratio Ki [3] is reported as > 16.

With `CCCCC(C)(C)c1ccc([C@@H]2CCC[C@@H](O)C2)cc1` (relative stereo) the Ki [1] was 1730 nM, the Ki [2] was 546 nM and the Ratio Ki [3] was 3.2.

In the case of `CCCCCC(C)(C)c1ccc([C@H]2CCC[C@@H](O)C2)cc1` (relative stereo), the Ki [1] is reported as 2110 nM, the Ki [2] is reported as 460 nM and the Ratio Ki [3] is reported as 4.6.
